{"source": "ChEMBL document CHEMBL3259611", "about": "“Suppression of inflammatory responses by handelin, a guaianolide dimer from Chrysanthemum boreale, via downregulation of NF-κB signaling and pro-inflammatory cytokine production” (J Nat Prod, 2014)", "key": {"[1]": {"target": "T1, Nuclear factor NF-kappa-B p105 subunit (Mus musculus) (UniProt P25799)", "T1 sequence (whole entry)": "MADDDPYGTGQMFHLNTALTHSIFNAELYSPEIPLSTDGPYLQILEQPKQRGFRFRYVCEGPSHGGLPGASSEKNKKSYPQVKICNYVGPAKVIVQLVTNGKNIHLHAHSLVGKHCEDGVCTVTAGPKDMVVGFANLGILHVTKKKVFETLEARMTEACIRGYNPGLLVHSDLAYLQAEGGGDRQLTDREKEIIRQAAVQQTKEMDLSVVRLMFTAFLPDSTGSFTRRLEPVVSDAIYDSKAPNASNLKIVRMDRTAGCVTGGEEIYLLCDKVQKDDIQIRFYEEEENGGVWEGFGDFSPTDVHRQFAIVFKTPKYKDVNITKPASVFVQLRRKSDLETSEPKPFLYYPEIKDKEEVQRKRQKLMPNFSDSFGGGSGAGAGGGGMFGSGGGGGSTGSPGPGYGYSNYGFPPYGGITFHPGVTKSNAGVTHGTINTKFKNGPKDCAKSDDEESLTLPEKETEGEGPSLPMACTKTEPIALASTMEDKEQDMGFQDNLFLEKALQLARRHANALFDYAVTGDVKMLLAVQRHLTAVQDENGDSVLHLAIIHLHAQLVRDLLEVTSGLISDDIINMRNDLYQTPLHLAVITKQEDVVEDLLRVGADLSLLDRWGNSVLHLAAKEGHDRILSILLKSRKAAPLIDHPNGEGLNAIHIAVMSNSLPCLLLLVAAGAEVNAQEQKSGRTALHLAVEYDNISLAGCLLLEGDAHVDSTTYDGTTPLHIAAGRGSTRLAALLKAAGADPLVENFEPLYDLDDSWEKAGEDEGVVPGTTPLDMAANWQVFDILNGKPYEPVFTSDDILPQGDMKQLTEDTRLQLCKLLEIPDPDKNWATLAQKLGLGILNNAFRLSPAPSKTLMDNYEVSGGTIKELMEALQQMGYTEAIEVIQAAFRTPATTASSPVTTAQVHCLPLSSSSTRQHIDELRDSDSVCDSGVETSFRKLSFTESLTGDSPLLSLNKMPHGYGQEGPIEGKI", "test": "Inhibition of LPS-induced NFkappaB P50 protein nuclear translocation in mouse RAW264.7 cells at 10 uM after 30 mins by Western blotting analysis relative to control", "assay_type": "cell-based", "procedure,_shortened": "(§1)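 Macrophages were exposed to compound for 30 min before LPS stimulation, with proteins extracted 30 min later. Nuclear extracts were prepared in Tris/KCl/NP-40 lysis buffer, then 420 mM NaCl buffer, and the cytosolic fraction was kept for IκB-α. Western blot on PVDF with ECL detection. Tests in triplicate; representative of three separate experiments.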"}, "RAW264.7 [2]": {"test_system": "RAW264.7", "test": "Antiinflammatory activity in mouse RAW264.7 cells assessed as inhibition LPS-induced TNF-alpha protein expression after 4 hrs by Western blotting analysis", "assay_type": "functional, cell-based", "procedure,_shortened": "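RAW 264.7 cells stimulated with LPS (1 μg/mL) with or without compound for 4 h. Lysates were resolved by 6−15% SDS-PAGE and blotted to PVDF. Blocked in 5% milk/PBST, primary antibody overnight at 4 °C, secondary antibody 2 h, detected by ECL. Triplicate, representative of three experiments.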"}, "[3]": {"target": "T1, Nuclear factor NF-kappa-B p105 subunit (Mus musculus)", "test": "Inhibition of LPS-induced NFkappaB P50 protein nuclear translocation in mouse RAW264.7 cells at 40 uM after 30 mins by Western blotting analysis relative to control", "assay_type": "cell-based", "procedure,_shortened": "as §1"}, "RAW264.7 [4]": {"test_system": "RAW264.7", "test": "Inhibition of LPS-induced NFkappaB transcriptional activity in mouse RAW264.7 cells assessed as […] at 40 uM after 30 mins by Western blotting analysis relative to control", "assay_type": "cell-based", "procedure,_shortened": "as §1"}}, "note": "Calls of active or inactive are those of the source. The calls are words filed in the database; no cut-off is given here.", "data": [{"smiles": "C=C1C(=O)O[C@@H]2[C@@H]3[C@@]4(C=C[C@@]3(C)[C@]3(C4)C(=O)O[C@@H]4[C@H]5C(C)=CC[C@H]5[C@](C)(O)C[C@H](OC(C)=O)[C@H]43)[C@](C)(O)CC[C@@H]12", "values": [{"measurement": "inhibition", "setting": "[1]", "value": "Active"}, {"measurement": "inhibition", "setting": "RAW264.7 [2]", "value": "Dose-dependent effect"}, {"measurement": "fold change (FC)", "setting": "[3]", "value": 0.16}, {"measurement": "fold change (FC)", "setting": "RAW264.7 [4]", "value": 1.83}]}]}
